High-throughput results (PubChem BioAssay)
PRMT1 FP inh: blocks human protein arginine methyltransferase 1 | AID 652257 | inhibition, % at 2.79 µM | 1.3% of 370,000 active | Q99873 | recombinant PRMT1, activity-based probe fluorescence polarization;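 active = inhibition above about 21% made by adding two undisclosed values, limit read from the data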
ABHD4 inh: inhibitors of mouse ABHD4 | purified mABHD4, FP-Rh probe fluorescence polarization | Q8VD66 | 0.54% of 370,000 active | AID 720543 | inhibition, % at 8.92 µM;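 active = inhibition exceeding the mean over every tested compound plus 3 SD, cut at about 30% in these data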
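Material: mouse ABHD4 enzyme, wild type; Benchmarks: S159A mutant high control, sample median low control; Buffer or medium: HEPES pH 7.0, NaCl, Pluronic buffer; Signal: fluorescence polarization; Read-out: percent inhibition of probe binding, normalized to plate controls; Timing: pre-incubation 45 min, probe exposure 60 min, at 25 °C; Dosing: 8.92 µM, single dose.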
SIAE primary: inhibitors of human sialic acid acetylesterase SIAE; 0.69% of 370,000 active; SIAE FP-Rh probe binding, fluorescence polarization; Q9HAT2; inhibition, % at 9.66 µM;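 active = inhibition above a cutoff: mean of compounds within the control limits plus 3 SD of those, cut at about 17% in these data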
HTRA1 inhibitor: blocks human HTRA1 serine peptidase | recombinant HTRA1, FP-rhodamine activity-based probe, fluorescence polarization | Q92743 | AID 504803 | inhibition, % at 5.96 µM | 0.5% of 340,000 active; in the data active = inhibition above about 36%
Target sequence (Q92743 whole entry, looked up): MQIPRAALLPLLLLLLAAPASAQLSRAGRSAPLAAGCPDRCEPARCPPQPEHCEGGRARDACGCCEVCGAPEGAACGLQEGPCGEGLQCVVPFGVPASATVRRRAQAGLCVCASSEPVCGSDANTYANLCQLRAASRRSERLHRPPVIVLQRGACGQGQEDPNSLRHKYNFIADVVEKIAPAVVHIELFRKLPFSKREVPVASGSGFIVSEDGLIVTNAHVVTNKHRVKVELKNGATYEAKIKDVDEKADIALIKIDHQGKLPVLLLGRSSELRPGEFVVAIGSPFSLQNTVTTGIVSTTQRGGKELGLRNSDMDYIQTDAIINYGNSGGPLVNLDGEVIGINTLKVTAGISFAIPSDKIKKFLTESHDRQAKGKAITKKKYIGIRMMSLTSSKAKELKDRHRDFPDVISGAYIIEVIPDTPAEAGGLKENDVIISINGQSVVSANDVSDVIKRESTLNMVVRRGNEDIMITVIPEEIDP
TCR-CD3 inh: human TCR-CD3 binding inhibition; TAMRA-labeled TCR probe fluorescence, biochemical; inhibition, % at 9.4 µM; 0.37% of 360,000 active; in the data active = inhibition above about 19%;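 also: recombinant mutant TCR 2C K166C tagged with TAMRA read by polarization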
PRMT1 inh conf: confirmation of human PRMT1 inhibitors; shares compounds with PRMT1 FP inh; recombinant His-PRMT1, activity-based probe fluorescence polarization; inhibition, % at 2.79 µM; 42% of 3,300 active; AID 687036;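 active = mean inhibition across replicates above the hit cutoff derived for the earlier primary screen, cut at about 22% in these data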
Of the large screens only hits and unclear results are named; the others gave an inactive call (follow-up assays come after a bar, where shown). A selection: hits, their analogues and other compounds. The true share with any hit is near 2.5%.

COc1ccc(NC(=O)CCc2nc3ccccc3c(=O)[nH]2)cc1S(=O)(=O)N1CCCCC1	none
CCOC(=O)C1=C(O)/C(=C\c2ccc(CNC(=O)C(=O)Nc3ccccc3)o2)N=C1C	PRMT1 FP inh 34.1 | PRMT1 inh conf 22.7
C/C=C\C=C/C(=O)Nc1cccc(C2=NOC3(C2)C[C@H](C(N)=O)N(C(=O)Cc2ccc([N+](=O)[O-])cc2)C3)c1 (stereo not given in full)	PRMT1 FP inh 42 | PRMT1 inh conf 52
COc1ccc2cc1Oc1ccc(cc1)C[C@H]1c3cc(c(OC)cc3CCN1C)Oc1c(OC)c(OC)cc3c1[C@H](C2)N(C)CC3	none
CCOC(=O)C1=C(C)N=c2s/c(=C\c3cccc(OCC(=O)O)c3)c(=O)n2C1c1ccccc1 (stereo not given)	PRMT1 FP inh 32 | PRMT1 inh conf inactive
CC1(C)CC(=O)N(CC(=O)N2CCN(Cc3ccccc3)CC2)c2ccccc2S1(=O)=O	none (no result: HTRA1 inhibitor, TCR-CD3 inh)
O=S(=O)(c1ccccc1F)N1CCN(Cc2cc3c(cc2O)OCO3)CC1	PRMT1 FP inh 25.2 | PRMT1 inh conf inactive
CC(=O)Oc1ccc(N2C(=O)C3C4C=CC(CO)(O4)C3C2=O)cc1 (stereo not given)	PRMT1 FP inh 85 | PRMT1 inh conf 79
CCOc1ccc(-n2ccnc(SCC(=O)NCCc3ccccc3)c2=O)cc1	none
COc1ccc(-c2[nH]c(-c3ccccc3)nc2SCC(=O)NC2CCCC2)cc1	none
O=c1ccsc2ccccc12	none (no result: HTRA1 inhibitor)
CCCC(C(=O)NC1CCCC1)N(Cc1ccc(F)cc1)C(=O)c1snc(C(N)=O)c1N (stereo not given)	none
CCN1CCN(C(=O)c2cc(=O)c3cc(C)ccc3o2)CC1	none
Cc1cnc(NC(=O)CCCc2nc3ccccc3s2)s1	PRMT1 FP inh 49 | PRMT1 inh conf inactive
COCCCNc1cc(C)nc2ccccc12	none
Cc1ccc(NC(=O)N/C=C/c2ccco2)cc1	none
O=C1CCC(=O)N1c1ccc(CSc2nc3ccccc3[nH]2)cc1	PRMT1 FP inh 33 | PRMT1 inh conf 28
COc1ccc(CNc2nc(=S)[nH]c3cc(OC)c(OC)cc23)cc1	none
CC(C)N1CCc2c(sc(N)c2C#N)C1	none
CC(C)C[C@H]1CNC(=O)C(=O)N1C[C@H]1CCCN1C[C@H](CC(C)C)N1C[C@H](Cc2ccccc2)N(CCc2ccccc2)C(=O)C1=O	none (no result: HTRA1 inhibitor)
COC(=O)C1CSC2c3ccccc3C(=O)N12 (stereo not given)	PRMT1 FP inh 32 | PRMT1 inh conf inactive
Cc1nnc(SCC2=C(C(=O)O)N3C(=O)C(NC(=O)COc4ccc(F)cc4)C3SC2)s1 (stereo not given)	PRMT1 FP inh 31 | PRMT1 inh conf 23
Cc1nc(SC2CC(=O)N(c3ccccc3)C2=O)n[nH]1 (stereo not given)	PRMT1 FP inh 50.3 | PRMT1 inh conf 62.6
CCOc1ccc(/C=C/C2=Cc3c(sc(NC(=O)CSc4n[nH]c(N)n4)c3C#N)C(C)(C)C2)cc1	PRMT1 FP inh 33 | PRMT1 inh conf inactive
O=C(CC(=O)c1ccccc1)Nc1cccc([N+](=O)[O-])c1	none
COc1ccc2nc(NC(=S)N(C)C)sc2c1	PRMT1 FP inh 28.2 | PRMT1 inh conf inactive
Oc1c(CN2CCOCC2)cc(CN2CCOCC2)c(O)c1O	PRMT1 FP inh 35 | PRMT1 inh conf 83
Cn1cc(/C=C2\SC(=O)NC2=S)c2ccccc21	PRMT1 FP inh 28 | PRMT1 inh conf inactive
CC(=O)Nc1ccc(S(=O)(=O)Nc2nc3ccccc3nc2Sc2nncn2C)cc1	PRMT1 FP inh 25 | PRMT1 inh conf inactive
O=C(NO)c1cc(OCC(F)(F)F)ccc1OCC(F)(F)F	none
O=C(O)COC(=O)C1C(c2ccccc2)C(C(=O)O)C1c1ccccc1 (stereo not given)	none
CCOc1cc(C2C(C#N)=C(N)OC(C)=C2C(C)=O)cc(Br)c1O (stereo not given)	PRMT1 FP inh 26 | PRMT1 inh conf 28
CCN(CC)CCCNC(=O)/C=C/C(=O)O	PRMT1 FP inh 27 | PRMT1 inh conf inactive
COC(=O)C(Cc1c[nH]c2ccccc12)NC(=O)CNC(C)=O (stereo not given)	none
O=C(O)COc1ccc(Br)cc1C(c1c(C(=O)O)[nH]c2ccccc12)c1c(C(=O)O)[nH]c2ccccc12	none (no result: PRMT1 FP inh, ABHD4 inh, SIAE primary, TCR-CD3 inh)
O=C(CSc1nc2c(c(=O)[nH]1)CCCC2)N1CCOCC1	none (no result: HTRA1 inhibitor, TCR-CD3 inh)
O=C1NC(=O)/C(=C\c2ccc(N3CCOCC3)o2)N1	PRMT1 FP inh 30.3 | PRMT1 inh conf inactive
O=c1c2ccccc2sn1-c1ccc(S(=O)(=O)N2CCCCC2)cc1	PRMT1 FP inh 43.1 | PRMT1 inh conf 62.7
O=C(O)Cn1c(O)c(C2=c3ccccc3=NC2=O)sc1=O	PRMT1 FP inh 27.4 | PRMT1 inh conf inactive
O=C(OCC(=O)N1CCN(c2ccccc2)CC1)c1ccc(Cl)nc1	none
COC(=O)[C@@]1(C)[C@H]2C(=O)N(C)C(=O)[C@H]2[C@H]2CN=C(SC)N21	none
O=C(NCc1ccccc1)C1CCN(S(=O)(=O)c2ccc(Cl)cc2)CC1	none
Cc1ccc(NCCC(=O)c2cccc([N+](=O)[O-])c2)cc1	PRMT1 FP inh 33.2 | PRMT1 inh conf 53.9
O=C(c1ccc(F)cc1)N1CCN(S(=O)(=O)c2ccc3c(c2)OCCO3)CC1	none
CCC1CCCCN1S(=O)(=O)c1ccc(NC(=O)c2nc(S(C)(=O)=O)ncc2Cl)cc1 (stereo not given)	PRMT1 FP inh 50 | PRMT1 inh conf 47
CCCc1nnc(NC(=O)C23CC4CC(CC(C4)C2)C3)s1	none
CCCc1nc2ccccc2c(C(=O)OCC(=O)NCc2ccco2)c1CC	none
COCCN=C1S/C(=C\c2cc(C)n(-c3ccc(F)cc3F)c2C)C(=O)N1C	none (no result: HTRA1 inhibitor, TCR-CD3 inh)
CC1(C(=O)CSc2nc3ccccc3s2)CCC(=O)O1 (stereo not given)	PRMT1 FP inh 29 | PRMT1 inh conf 22
Cc1nnc(SCC2=C(C(=O)O)N3C(=O)C(NC(=O)Cn4cnnn4)C3SC2)s1 (stereo not given)	none
O=C(CSC1=NCCS1)Nc1nc2c(s1)CCCC2	PRMT1 FP inh 26.3 | PRMT1 inh conf 32.1
FC(F)(F)c1ccccc1Cc1c(-c2ccco2)nc2ccc(Cl)cn12	PRMT1 FP inh 35 (no result: HTRA1 inhibitor) | PRMT1 inh conf inactive
O=C(CC1Sc2ncnn2C1=O)Nc1ccccc1 (stereo not given)	PRMT1 FP inh 76.5 | PRMT1 inh conf 74.2
COc1ccc(-c2nc3cc(C)ccn3c2NC(=O)c2ccccc2OC)cc1	none
COc1cc(CNc2ccc(CNc3ncn[nH]3)cc2)ccc1OCC(=O)NC(C)(C)C	none
CCOc1cc(NS(=O)(=O)c2ccc(NC(C)=O)cc2)c(OCC)cc1NC(=O)c1cccs1	none
CCS(=O)(=O)c1ncc(Cl)c(C(=O)Nc2ccc(C)cc2)n1	none
Cc1ccc(N2C(=O)/C(=C\c3ccco3)SC2=S)cc1	none
Cc1ccc(CS(=O)(=O)c2ncc(Cl)c(C(=O)Nc3ccc(OC(F)F)cc3)n2)cc1	PRMT1 FP inh 29 | PRMT1 inh conf 21
